pIC50, pKi: −log10 of the molar value.
Experiments:
[1] = molecular target: T1, Glutamate receptor ionotropic, AMPA (Rattus norvegicus, UniProt P19490+P19491+P19492+P19493); assay: Displacement of [3H]AMPA from Ionotropic glutamate receptor AMPA in rat cortical membranes.; assay type: cell membranes, Membrane
[2] = molecular target: T2, Glutamate receptor ionotropic, NMDA 1 (Rattus norvegicus, UniProt P35439); assay: Displacement of [3H]glycine from N-methyl-D-aspartate glutamate receptor 1 in rat cortical membranes; assay type: cell membranes, Membrane
[3] = molecular target: Glutamate receptor ionotropic, kainate (Rattus norvegicus) (UniProt P22756+Q01812+P42260+P42264+Q63273); assay: Percent Inhibition of specific [3H]KA binding to Ionotropic glutamate receptor in rat cortical membranes.; assay type: cell membranes; set-up: concentration or dose not given beside the values; conditions: Membrane; concentration not given here
Procedure, shortened: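 Membranes resuspended (0.5 mg protein/mL) in 0.05 M Tris-citrate, pH 7.4, preincubated at 37 °C for 30 min, then washed three times in ice-cold buffer. Binding run on ice for 60 min with 5 nM [3H]kainate; nonspecific binding defined with 1 mM glutamate. Separation by GF/C filtration.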

[4] = molecular target: Glutamate receptor ionotropic, AMPA (Rattus norvegicus) (UniProt P19491+P19492+P19493+P19490); assay: Percent Inhibition by displacing [3H]AMPA from Ionotropic glutamate receptor AMPA specific binding sites in rat cortical membranes; assay type: cell membranes; set-up: concentration or dose not given beside the values; conditions: concentration not given here
[5] = molecular target: Glutamate receptor ionotropic, NMDA 1 (Rattus norvegicus) (UniProt P35439); assay: (§1) Percent Inhibition by displacing [3H]glycine of N-methyl-D-aspartate glutamate receptor 1 in rat cortical membranes; assay type: cell membranes; set-up: concentration or dose not given beside the values; conditions: Membrane; concentration not given here
Mus musculus [6] = organism: Mus musculus; assay: Concentration that inhibits by 50% depolarization induced by 5M AMPA; assay type: functional
Procedure, shortened: (§2)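 Cortical wedge preparation (per Mannaioni et al.). AMPA or NMDA (5 μM) applied for 2 min every 15 min until control peaks were stable, then wedges continuously superfused with antagonist while agonist pulses continued. Afterwards, washout with antagonist-free Krebs and agonist applied every 15 min for 30-60 min to confirm recovery. dc potential between two compartments recorded via Ag/AgCl electrodes. IC50 derived against control peaks; mean ± SEM, n = 4.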

Mus musculus [7] = organism: Mus musculus; assay: Concentration that inhibits by 50% depolarization induced by 5M NMDA; assay type: functional; procedure, shortened: as §2
[8] = molecular target: Glutamate receptor ionotropic, kainate; assay: Inhibition of specific binding […] by displacing [3H]KA, from specific binding sites of Ionotropic glutamate receptor ionotropic kainate in rat cortical membranes; assay type: cell membranes, Membrane
Procedure, shortened: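 Rat cortical membranes preincubated at 0.5 mg protein/mL in 0.05 M Tris-citrate pH 7.4, 37 °C for 30 min, then washed thrice in ice-cold buffer. Binding on ice for 60 min with 5 nM [3H]kainate, 0.2-0.3 mg protein per assay. Nonspecific binding defined with 1 mM glutamate. Filtration separation.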

[9] = molecular target: T2, Glutamate receptor ionotropic, NMDA 1; assay: as §1; assay type: cell membranes, Membrane
[10] = molecular target: T1, Glutamate receptor ionotropic, AMPA; assay: Inhibition by displacing [3H]AMPA from Ionotropic glutamate receptor AMPA specific binding sites in rat cortical membranes; assay type: cell membranes
[11] = molecular target: T2, Glutamate receptor ionotropic, NMDA 1; assay: Inhibition by displacing [3H]-Glycine of N-methyl-D-aspartate glutamate receptor 1 in rat cortical membranes; assay type: cell membranes, Membrane
Glutamate NMDA receptor = assay: Inhibition of stimulated [3H](+)-MK-801 binding to N-methyl-D-aspartate glutamate receptor in rat cortical membranes incubated with 10 uM glutamate and 0.1 uM glycine.

CCOC(=O)c1cc2c3cc([N+](=O)[O-])c(Cl)cc3[nH]c(=O)n2n1
pKi [1]: 5.09
pKi [2]: 4.97

O=C(O)c1cc2n(n1)C(C(=O)O)Nc1ccccc1-2 (stereo not given)
inhibition [3]: 11%
inhibition [4]: 0%
inhibition [5]: 35%

CCOC(=O)c1cc2c3cc(-n4cnnc4)c(Cl)cc3nc(O)n2n1
inhibition [3]: 38%
pKi [1]: 6.06
pIC50 (Mus musculus [6]): 5.76
pIC50 (Mus musculus [7]): < 4.30
inhibition [5]: 18%

CCOC(=O)c1cc2c3ccc(Cl)cc3nc(O)n2n1
inhibition [3]: 15%

CCOC(=O)c1cc2c3ccccc3[nH]c(=O)n2n1
pKi [1]: 4.38
pKi [2]: 4.48

O=C(O)c1cc2c3cc([N+](=O)[O-])c(Cl)cc3[nH]c(=O)n2n1
pIC50 [8]: 4.64
pKi [1]: 6.13
pKi [9]: 5.96

O=Cc1ccn(-c2cc3c(cc2Cl)nc(O)n2nc(C(=O)O)cc32)c1
pIC50 [8]: 5.26
pKi [10]: 6.57
pIC50 (Mus musculus [6]): 6.30
pIC50 (Mus musculus [7]): 4.60
pKi [11]: 5.09

CCOC(=O)c1cc2c3cc(-n4ccc(C=O)c4)c(Cl)cc3nc(O)n2n1
inhibition [3]: 29%
pKi [10]: 5.85
pIC50 (Mus musculus [6]): 6.00
pIC50 (Mus musculus [7]): < 4.30
pKi [11]: 4.24

CCOC(=O)c1cc2c3ccccc3nc(O)n2n1
inhibition [3]: 12%

O=C(O)c1cc2c3cc(-n4cnnc4)c(Cl)cc3[nH]c(=O)n2n1
pKi [1]: 6.85
pIC50 (Mus musculus [7]): 4.70

O=C(O)C1=NN2C(=O)Nc3ccccc3C2C1 (stereo not given)
pIC50 [8]: 4.71
pKi [1]: 4.02
pKi [2]: 5.70

CCOC(=O)c1cc2c3cc([N+](=O)[O-])c(Cl)cc3nc(O)n2n1
inhibition [3]: 23%

O=C(O)c1nc2c(=O)[nH]c3cc(Cl)c(-n4cnnc4)cc3n2n1 [TQX-173]
pKi [11]: 4.47

O=C(O)c1cc2c3cc(Cl)c(Cl)cc3[nH]c(=O)n2n1
pIC50 [8]: 4.39
pKi [1]: 5.62
pKi [2]: 6.80

O=C(O)c1cc2n(n1)C(C(=O)O)Nc1cc(Cl)ccc1-2 (stereo not given)
inhibition [3]: 13%
inhibition [4]: 7%
inhibition [5]: 25%

COC(=O)C1=NN2C(=O)Nc3cc(Cl)ccc3C2C1 (stereo not given)
inhibition [3]: 3%
pKi [1]: 4.76
pKi [2]: 4.97

CCOC(=O)c1cc2n(n1)C(C(=O)O)Nc1cc(Cl)ccc1-2 (stereo not given)
inhibition [3]: 1%
inhibition [4]: 6%
inhibition [5]: 5%

O=C(O)c1cc2c3cc([N+](=O)[O-])ccc3nc(O)n2n1
inhibition [3]: 24%
pKi [1]: 4.59
inhibition [5]: 35%

COC(=O)C1=NN2C(=O)Nc3ccccc3C2C1 (stereo not given)
inhibition [3]: 0%
inhibition [4]: 29%
inhibition [5]: 40%

CCOC(=O)c1cc2n(n1)C(C(=O)O)Nc1ccccc1-2 (stereo not given)
inhibition [3]: 0%
inhibition [4]: 12%
inhibition [5]: 15%

CCOC(=O)c1cc2c3cc(N)c(Cl)cc3nc(O)n2n1
inhibition [3]: 11%
inhibition [4]: 33%
inhibition [5]: 40%

O=C(O)C1=NN2C(=O)Nc3cc(Cl)c(Cl)cc3C2C1 (stereo not given)
inhibition [3]: 17%
pKi [1]: 5.58
pKi [11]: 6.72

O=C(O)C1=NN2C(=O)Nc3cc(Cl)ccc3C2C1 (stereo not given)
inhibition [3]: 20%
pKi [1]: 5.14
pKi [2]: 6.62

CCOC(=O)c1cc2c3ccc(Cl)cc3[nH]c(=O)n2n1
pKi [1]: 4.14
pKi [2]: 4.58

CCOC(=O)c1cc2c3cc(N)ccc3nc(O)n2n1
inhibition [3]: 30%
inhibition [4]: 27%
inhibition [5]: 30%

COC(=O)c1cc2c3cc(Cl)c(Cl)cc3nc(O)n2n1
inhibition [3]: 10%
inhibition [4]: 42%
pKi [2]: 5.89

O=C(O)c1cc2c3ccccc3nc(O)n2n1
inhibition [3]: 26%
pKi [1]: 4.91
pKi [2]: 5.85
pIC50 (Glutamate NMDA receptor): 4.98

COC(=O)C1=NN2C(=O)Nc3cc(Cl)c(Cl)cc3C2C1 (stereo not given)
inhibition [3]: 9%
pKi [1]: 5.07
pKi [2]: 5.40

O=C(O)c1cc2c3ccc(Cl)cc3nc(O)n2n1
pIC50 [8]: 4.22
pKi [1]: 5.64
pKi [2]: 6.32

CCOC(=O)c1cc2c3cc([N+](=O)[O-])ccc3nc(O)n2n1
inhibition [3]: 4%
inhibition [4]: 27%
inhibition [5]: 15%

Source: ChEMBL document CHEMBL1135729, “Synthesis and biological evaluation of a new set of pyrazolo[1,5-c]quinazoline-2-carboxylates as novel excitatory amino acid antagonists” (J Med Chem, 2002)
